# Screens: PubChem BioAssay, several laboratories
# The list is not random: actives were taken first. Their share in the collection is about 3.7%.
# ROMK primary – human ROMK K+ channel modulation, primary screen | Tet-inducible ROMK, thallium flux fluorescence; actives lie on both sides | B-score at 10 µM | actives 2% (n = 130,000) | AID 1918;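 active = signal ratio slope over the read window, or its plate-corrected B-score, at least 3 SD from the plate mean, either direction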;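 also: B-score of the F/F0 ratio slope over 7 to 12 s after thallium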
# MT stabilize HCS – microtubule stabilization, imaging screen. HeLa tubulin immunostaining HCS, 24 h; share of cells brighter than vehicle mean+2SD. % tubulin-high responders, % at 10 µM. actives 0.83% (n = 200,000). AID 2205;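 active = plate Z-score above 3 for both tubulin-high and condensed-nucleus cell shares, with cell loss under 80%, at 10 µM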;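 also: anti alpha tubulin signal scored within the nucleus-defined area of each cell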
# Redox H2O2 prof – compounds producing H2O2 with reducing agent – biochemical, NIH compound library profiling, artefact control for MLSCN library redox annotation, primary screen | activation, % at 10 µM | DTT-dependent redox cycling H2O2, phenol red/HRP absorbance; 100% = 100 µM peroxide control, 0% = buffer | actives 0.03% (n = 200,000);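 active = activation of at least 50% relative to the plate's high and low controls in the primary single-dose screen; inactive = activation below 50%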;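 also: compound incubated with DTT at 0.8 mM final as the reducing agent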
# Cl transport mod – modulators of human KCC2 chloride dependent transport. actives 2.2% (n = 190,000). B-score of Tl+ flux slope (higher = more flux/activation; lower = inhibition) at 10 µM. KCC2 cells, thallium flux FluoZin-2 fluorescence. Q9H2X9;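 active = thallium flux slope and its plate-corrected score both differing from the plate sample mean at a set confidence after two filtering rounds, in either direction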;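 also: slope of fluorescence scaled to starting intensity during 10 to 20 s after thallium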
# bCat nuc transl – alters nuclear translocation of beta-catenin in HeLa cells. immunofluorescence imaging. nuclear translocation activity, % at 5 µM. actives 0.3% (n = 190,000);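 active = nuclear translocation activity above 50% at 5 µM, with a well cell count of 50 or more; inconclusive = wells under 50 cells across six images, flagged as toxic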;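 also: per-cell ratio of nuclear to cytoplasmic median beta-catenin stain intensity; plate controls were DMSO negative control for no effect and GSK-3 inhibitor IX positive control for full effect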
#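 Test system: human HeLa cells, endogenous beta-catenin. Times: 24 h compound exposure, 37°C. Measured by: beta-catenin immunofluorescence imaging with DAPI.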
# KCC2 secondary – KCC2 (human) modulation, secondary assay. shares compounds with Cl transport mod. HEK293-KCC2, thallium flux, FluoZin2 fluorescence; hits give high values. normalised thallium flux (F/F0 slope) at 10 µM. actives 15% (n = 3,700);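 active = thallium flux slope above the same plate's solvent-only control mean plus 3 SD; inconclusive = the two replicate wells disagree; inactive = no significant difference from solvent-only control wells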
# KCC2 bumet counter – thallium flux persisting under bumetanide in KCC2 cells, counter-screen secondary assay; normalized thallium flux at 10 µM; actives 49% (n = 3,700); shares compounds with Cl transport mod; HEK293-KCC2 + bumetanide/ouabain, thallium flux FluoZin2; hits give high values;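 active = thallium entry rate above the same plate's blocked-transporter control wells by more than 3 SD; inconclusive = the two repeat wells disagree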;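 also: raw slope of fluorescence over initial fluorescence between 10 and 20 s after thallium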
# KCC2 secondary2 – confirmation of human KCC2 transport modulators. shares compounds with Cl transport mod. HEK293-KCC2, thallium flux FluoZin2 fluorescence; actives lie on both sides; F/F0 rise rate, 10–20 s post-thallium. normalized thallium flux at 10 µM. actives 23% (n = 3,700). AID 1715;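 active = thallium flux slope more than 3 SD above or below the plate's solvent-only control mean, mostly below; inconclusive = the two repeat wells disagreed; inactive = no significant shift from solvent-only controls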;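 also: raw slope with 0.1% DMSO as baseline and bumetanide as block control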
# HEK293 Tl flux – parental HEK flux effect, counter-screen. HEK293 parental cells, thallium flux FluoZin2, ouabain; baseline-ratio fluorescence slope, 10–20 s after thallium. AID 1716. shares compounds with Cl transport mod. thallium flux rate (normalised fluorescence) at 10 µM. actives 46% (n = 3,700);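 active = thallium flux rate significantly above the same plate's solvent-only control wells, beyond their mean plus 3 SD; inconclusive = the two replicate wells gave conflicting results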
# KCC2 retest ouab – modulates human KCC2 on retest with ouabain. shares compounds with Cl transport mod. actives 48% (n = 3,700). HEK293-KCC2, thallium flux FluoZin2 fluorescence; bidirectional: low = inhibitor, high = activator. AID 1717. raw Tl+ flux slope (below DMSO = inhibition, above = activation) at 10 µM;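 active = thallium flux slope beyond 3 SD from same-plate DMSO control mean in most replicates, usually higher, sometimes lower; inconclusive = repeat tests gave conflicting results; inactive = no significant difference from controls in most replicates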;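 also: slope of initial-normalized fluorescence between seconds 10 and 20 after thallium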
# HEK293 Tl flux2 – counter-screen for KCC2 modulators: effect in parental HEK293 cells | shares compounds with Cl transport mod | thallium flux FluoZin-2 fluorescence slope | thallium flux slope at 10 µM | actives 33% (n = 3,700) | AID 1718;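 active = thallium flux slope above the same plate's solvent-control mean plus 3 SD in both duplicate wells; inconclusive = duplicate wells that disagreed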;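 also: run without ouabain in cells lacking the KCC2 cotransporter; slope of fluorescence scaled to its starting value between 10 and 20 s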
# * = called active by the depositor; ? = inconclusive; / = not tested or not shown.
SMILES,ROMK primary,MT stabilize HCS,Redox H2O2 prof,Cl transport mod,bCat nuc transl,KCC2 secondary,KCC2 bumet counter,KCC2 secondary2,HEK293 Tl flux,KCC2 retest ouab,HEK293 Tl flux2
COc1ccc(OC)c(C(C)NC(C)=O)c1 (stereo not drawn),0.957,4.0,0.1,-0.566,1.5,/,/,/,/,/,/
O=C(Cc1coc(-c2ccc(F)cc2)n1)Nc1ccccc1,/,3.1,-1.4,-3.84*,2.3,0.0105,0.00568,?,0.00681,0.0355*,0.00978
COc1ccccc1NC(=S)NNC(=O)c1ccccc1Br,0.195,3.4,0.1,-0.15,-2.7,/,/,/,/,/,/
O=C1OC(c2cccs2)=N/C1=C/c1ccc(-c2cccc(C(=O)O)c2)o1,-0.484,3.5,-2.0,-0.444,0.9,/,/,/,/,/,/
O=C(Nc1cccc2ccccc12)N1CCN(c2ncccn2)CC1,-1.8,5.0,-0.7,-4.06*,-2.6,0.0111,?,0.0325,0.00843,0.0183,0.0106
Cc1cccc(CSc2nc3sc(C)c(C)c3c(=O)n2Cc2ccco2)c1,/,3.7,2.6,/,1.8,/,/,/,/,/,/
CC1CCN(C(=O)CSc2ccc(-c3ccc(F)cc3)nn2)CC1,0.158,2.1,1.9,-5.29*,-2.8,0.00581,?,0.0209*,0.00753,0.015*,0.00985
Cc1cc(Cl)cc(Cl)c1OCCOc1cccc2cccnc12,0.112,1.7,-0.1,-6.98*,/,0.00571,0.00449,0.0292,0.00807,0.0178,0.0115
COCCNc1nc(-c2cc(C)c(C)cc2C)cs1,-0.421,3.4,-0.1,-0.297,-1.4,/,/,/,/,/,/
S=C(Nc1ccc(Cl)cc1Cl)N1CCOCC1,0.22,2.6,-0.6,0.126,-1.3,/,/,/,/,/,/
O=C(COc1ccccc1[N+](=O)[O-])NCCC1=CCCCC1,-0.769,2.6,-0.1,0.188,0.2,/,/,/,/,/,/
Cc1c(Cl)sn(-c2ccc(Cl)cc2)c1=O,-2.54,3.4,0.0,-5.88*,2.6,0.00623,0.00477,0.0232*,0.00694,0.0116*,?
Cc1ccc2nc(N3CCN(S(=O)(=O)c4ccc5c(c4)OCCO5)CC3)c(C#N)cc2c1,/,2.5,2.1,/,-1.5,/,/,/,/,/,/
Cc1ccc(NC(=S)NC(=O)c2c(-c3ccccc3Cl)noc2C)cc1,/,1.3,2.6,5.43*,0.1,0.00749,0.0346*,0.028,0.0155*,0.0367*,?
Cc1cccc(NC(=S)NNC(=O)c2cc3c(s2)CCC(C)C3)c1C (stereo not drawn),-0.48,2.6,/,36.9*,/,0.00658,0.0803*,0.0614*,0.0638*,0.0625*,0.0593*
Brc1ccc(CSc2nnc(-c3cnccn3)n2Cc2ccco2)cc1,0.619,6.7,1.0,-4.31*,-0.9,0.0146,0.00332,0.0269,0.00503*,0.0131*,0.00931
CN1CCN(C(=O)c2ccc(CS(=O)(=O)c3c(Cl)cccc3Cl)o2)CC1,/,4.3,0.0,-3.31*,-4.0,0.0059,0.00466,0.0334,0.00767,0.0181,0.0116
COCCN1C(=O)C(O)=C(C(=O)c2ccco2)C1c1cccc(Oc2ccccc2)c1 (stereo not drawn),/,2.1,0.0,-6.94*,3.1,0.00898,0.00577,?,0.00631*,0.0165*,0.0103
CCOc1ccc(NC(=O)CN2CC(c3ccccc3)CC2=O)cc1 (stereo not drawn),/,2.7,0.3,-2.76*,-0.1,0.0105,0.00668,0.0306,0.00771,0.0743,0.0108
CC(=O)c1cccc(NC(=S)NC(=O)c2ccc(Cl)cc2)c1,/,2.9,0.0,5.49*,-4.0,0.00588,0.0156*,0.0314,0.0109*,?,?
O=C(c1cccc(S(=O)(=O)N2CCCCCC2)c1)N1CCN(c2ccccc2)CC1,-0.572,3.7,0.2,-0.635,-0.2,/,/,/,/,/,/
Cc1ccc(CCSc2ccc(C(C)C)cc2)cn1,/,4.2,0.3,-2.27,-0.5,/,/,/,/,/,/
O=c1[nH]c2cc3c(cc2cc1CN(Cc1nnnn1CC1CCCO1)C1CCCCC1)OCO3 (stereo not drawn),-1.4,2.4,1.6,7.43*,-3.1,0.00567,?,0.0252*,0.00675,0.0161*,?
C=CCC1(N(C(C)=O)c2ccccc2C)CCCCC1,-1.38,1.7,-1.8,0.879,0.8,/,/,/,/,/,/
Cc1ccc(-c2n[nH]c(=S)n2/N=C/C=C\c2ccccc2[N+](=O)[O-])cc1,/,4.3,-2.2,7.65*,1.1,0.0075,0.00915*,0.0331,0.0108*,?,0.0142*
SMILES,ROMK primary,MT stabilize HCS,Redox H2O2 prof,Cl transport mod,bCat nuc transl,KCC2 secondary,KCC2 bumet counter,KCC2 secondary2,HEK293 Tl flux,KCC2 retest ouab,HEK293 Tl flux2
O=C(CN1C(=O)NC2(CCCCCC2)C1=O)c1ccc2c(c1)OCCO2,1.04,5.0,-0.2,/,-2.9,0.00991,0.0139*,0.0339,?,0.0222,0.0109
COc1ccc(NC2=NC(=S)N(c3cccc(C)c3)C23CCCCC3)cc1,/,3.2,-15.7,7.3*,-2.2,0.0107,0.016*,0.0344,0.0111*,?,0.0106
CC(=O)N1CCN(C(=S)NC(=O)c2c(-c3ccccc3Cl)noc2C)CC1,-0.0488,2.6,0.5,1.3,1.0,/,/,/,/,/,/
O=C1CC(/C=C/c2ccccc2)(C(=O)NC2CCCC2)N1c1ccc(S(=O)(=O)N2CCCC2)cc1 (stereo not drawn),-0.743,1.4,-0.2,-0.466,0.2,/,/,/,/,/,/
CCNC(=S)N=Nc1c(O)[nH]c2ccc([N+](=O)[O-])cc12,0.0398,4.5,-1.8,5.05*,-0.4,0.00969,0.0222*,0.0313,0.013*,0.0258,?
Cc1[nH]n(-c2ccccc2)c(=O)c1/C=N/O,1.32,4.7,0.1,/,-0.8,/,/,/,/,/,/
O=C(Nc1nccs1)c1nc(-c2ccccc2)n(-c2ccccc2)n1,/,1.9,0.4,5.32*,-1.3,0.0117,0.0226*,0.032,0.0111*,0.0226,0.0108
C=CCNC(=S)Nc1sc2c(c1C#N)CCCC2,0.368,0.8,-0.2,13.1*,-5.2,0.00653,0.0211*,0.0304,0.0178*,0.0272*,0.0124*
CCOC(=O)c1c(-c2ccccc2)csc1NC(=O)/C(C#N)=C/c1ccc(O)c(OC)c1,/,6.0,0.9,5.25*,-1.0,0.00681,0.0113*,0.0278,0.00948*,0.0198,0.0104
O=C(c1ccc([N+](=O)[O-])cc1)N1CCSC1c1ccc(Br)cc1 (stereo not drawn),/,3.1,-0.3,-0.513,/,/,/,/,/,/,/
